We go through 23 compounds from PubChem BioAssay AID624204 (Sanford-Burnham Center for Chemical Genomics, 2012).

Structures are written as SMILES. The campaign covered roughly 360,000 compounds. About 770 (0.21%) were called active.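 Rule for the calls: active = inhibition at least 30% at 10 µM, raw YFP signal under a set limit, fluorescence ratio 0.5 to 1.5; inactive = the rest.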 For the sample, actives were picked, then their nearest neighbours and some compounds at random.

The target of the assay is Sentrin-specific protease 1 (Homo sapiens) (UniProt Q9P0U3). As to the kind of experiment: human SENP1 catalytic domain inhibitors, primary screen, biochemical, FRET, uHTS (AID 624204).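 Note: 0% = enzyme with DMSO and 100% = no enzyme wells.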 The settings on record: recombinant SENP1 catalytic domain, CyPet-SUMO1-YPet FRET cleavage; at 10 µM; stronger effect = higher value. In short, it runs like this: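 Test system: recombinant human SENP1 catalytic domain, His6-tagged / Medium: pH 8 Tris buffer with EDTA, NaCl, BME, BSA, NP40, catalase / Also added: SUMO1 FRET substrate flanked by Cypet and Ypet, 25 nM / Times: 50 min reaction at room temperature / Signal: FRET, CFP and YFP emission / Control set: no-enzyme low control and enzyme-plus-DMSO high control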
Chain of Sentrin-specific protease 1 (Homo sapiens) (Q9P0U3 419-644 limits assumed): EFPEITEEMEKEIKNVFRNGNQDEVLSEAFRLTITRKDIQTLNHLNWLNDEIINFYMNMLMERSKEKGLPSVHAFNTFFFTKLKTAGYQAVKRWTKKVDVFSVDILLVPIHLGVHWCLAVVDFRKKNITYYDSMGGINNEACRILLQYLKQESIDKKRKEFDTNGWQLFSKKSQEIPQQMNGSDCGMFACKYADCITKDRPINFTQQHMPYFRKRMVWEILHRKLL
One may read the inhibition as the drop in the measured response relative to a control, in per cent. Turning to `O=C(CCn1nnc2ccccc2c1=O)N[C@@H](Cc1c[nH]c2ccccc12)C(=O)O`, the inhibition was 0.24% (inactive). Turning to `O=[N+]([O-])c1ccc(N=NNc2ccc([N+](=O)[O-])cc2)cc1`, the inhibition was 67.8% (active). For `COc1ccc(C(=O)C[n+]2ccc(N)c(C)c2C)cc1`, the inhibition was 1.97% (inactive). Under `O=C(COC(=O)Cn1cnc2ccccc21)Nc1cccc2c1C(=O)c1ccccc1C2=O` stands 49.1% (active); under `Cc1cccc(-c2nnc(SCC(=O)O)n2Cc2ccccc2)c1`, 0.0319% (inactive); under `CNS(=O)(=O)c1cccc(C(=O)OCCCC(=O)c2ccccc2)c1`, 0.585% (inactive).

As to `O=S1(=O)CCN(C2CCCCCCCCCCC2)CC1`, the inhibition was 1.39% (inactive). As to `CCN(CC)S(=O)(=O)c1ccc2c3c(cccc13)C(=O)S2`, the inhibition is -5.16% (inactive). Consider `CCCCCn1nnnc1C1c2ccccc2C(=O)N1Cc1ccco1` (stereo not drawn), for which the inhibition is 2.03% (inactive). For the compound `O=C(OCC(=O)N1CCCCCC1)c1ccc(Br)c(S(=O)(=O)N2CCOCC2)c1`, the inhibition is 2.31% (inactive). Take `O=C(C[C@H]1C[C@H]2c3cc(NS(=O)(=O)c4ccc(F)cc4)ccc3O[C@H]2[C@H](CO)O1)NCc1cc(F)ccc1F`: the inhibition is -0.578% (inactive). Under `Cc1c(C(=O)NCCN2C(=O)S/C(=C\c3cccs3)C2=O)cccc1[N+](=O)[O-]` stands 5.33% (inactive); under `O=C(NCc1cccnc1)c1ccccc1NC(=O)c1c(F)cccc1F`, 3.29% (inactive). Under `O=[N+]([O-])/C(N=Nc1ccccc1)=N\Nc1ccccc1` stands 0.203% (inactive); under `COc1ccc(S(=O)(=O)N(C)C[C@H]2OCc3cnnn3CCCC(=O)N([C@H](C)CO)C[C@H]2C)cc1`, 0.96% (inactive); under `CCc1ccc(OC(C)C(=O)Nc2ccc(S(=O)(=O)Nc3cc(C)on3)cc2)cc1` (stereo not drawn), 2.02% (inactive). Take `CCCNC(=O)c1cc(C2CCCCN2S(=O)(=O)c2ccc(C#N)cc2)on1` (stereo not drawn): the inhibition is 2.5% (inactive). Under `O=C(CC1CCCCC1)NCc1ccc(F)cc1` stands 1.88% (inactive). Under `Cc1ccc(Cn2nnc3c(=O)[nH]c(C4CCN(S(=O)(=O)/C=C/c5ccccc5)CC4)nc32)cc1` stands -2.14% (inactive); under `O=C(COC(=O)Cn1cnc2ccccc2c1=O)NCC12CC3CC(CC(C3)C1)C2`, -2.59% (inactive); under `COC1C(CO)OC(n2cnc3c(=S)nc(N)[nH]c32)C1O` (stereo not drawn), 0.119% (inactive). Under `CCc1nc2ccc(C(=O)Nc3cc(-c4ccccc4)ccc3OC)cn2c1N(CC)CC(=O)N(C)C` stands -1.8% (inactive); under `Cc1ccc(N=C2NC(=O)c3cccc([N+](=O)[O-])c32)cc1`, 1.42% (inactive).
